SR-BI DiI inh = inhibitors of SR-BI mediated HDL lipid uptake, primary screen, ldlA[mSR-BI] cells, fluorescence, single point. ldlA[mSR-BI] CHO cells, DiI-HDL uptake fluorescence, 3 h. inhibition, % at 12.5 µM. 320,000 compounds, 0.96% hits. AID 488896, 2010. Scavenger receptor class B member 1 (Mus musculus), Q61009;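 active = mean replicate inhibition of at least 70% and a set share of replicates each scoring 70 or more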
SR-BI DiI-HDL act = activators of SR-BI mediated DiI-HDL uptake, primary screen, ldlA[mSR-BI] CHO cells, DiI fluorescence; activation, % at 12.5 µM; 320,000 compounds, 0.096% hits; 3 h; 100 = double the neutral-control signal;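 active = mean replicate activation of at least 60% and every replicate at or above 60%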
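Test system: SR-BI-overexpressing, LDLR-lacking CHO cells. Measured by: DiI fluorescence, bottom read. Medium: Ham's F12 with 0.5% BSA, HEPES 25 mM, pH 7.4. Timing: 3 h uptake period with compound, 37 °C.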
Rin1 Abl inh = inhibitors of Rin1-Abl protein binding, primary screen, biochemical, TR-FRET | Tyrosine-protein kinase ABL1 (Homo sapiens) + Ras and Rab interactor 1 (Homo sapiens), … | inhibition, % at 7.35 µM | 360,000 compounds, 0.4% hits; in the data active = inhibition above about 5%, passing the limit was not always enough
Target sequence (P00519 whole entry, looked up): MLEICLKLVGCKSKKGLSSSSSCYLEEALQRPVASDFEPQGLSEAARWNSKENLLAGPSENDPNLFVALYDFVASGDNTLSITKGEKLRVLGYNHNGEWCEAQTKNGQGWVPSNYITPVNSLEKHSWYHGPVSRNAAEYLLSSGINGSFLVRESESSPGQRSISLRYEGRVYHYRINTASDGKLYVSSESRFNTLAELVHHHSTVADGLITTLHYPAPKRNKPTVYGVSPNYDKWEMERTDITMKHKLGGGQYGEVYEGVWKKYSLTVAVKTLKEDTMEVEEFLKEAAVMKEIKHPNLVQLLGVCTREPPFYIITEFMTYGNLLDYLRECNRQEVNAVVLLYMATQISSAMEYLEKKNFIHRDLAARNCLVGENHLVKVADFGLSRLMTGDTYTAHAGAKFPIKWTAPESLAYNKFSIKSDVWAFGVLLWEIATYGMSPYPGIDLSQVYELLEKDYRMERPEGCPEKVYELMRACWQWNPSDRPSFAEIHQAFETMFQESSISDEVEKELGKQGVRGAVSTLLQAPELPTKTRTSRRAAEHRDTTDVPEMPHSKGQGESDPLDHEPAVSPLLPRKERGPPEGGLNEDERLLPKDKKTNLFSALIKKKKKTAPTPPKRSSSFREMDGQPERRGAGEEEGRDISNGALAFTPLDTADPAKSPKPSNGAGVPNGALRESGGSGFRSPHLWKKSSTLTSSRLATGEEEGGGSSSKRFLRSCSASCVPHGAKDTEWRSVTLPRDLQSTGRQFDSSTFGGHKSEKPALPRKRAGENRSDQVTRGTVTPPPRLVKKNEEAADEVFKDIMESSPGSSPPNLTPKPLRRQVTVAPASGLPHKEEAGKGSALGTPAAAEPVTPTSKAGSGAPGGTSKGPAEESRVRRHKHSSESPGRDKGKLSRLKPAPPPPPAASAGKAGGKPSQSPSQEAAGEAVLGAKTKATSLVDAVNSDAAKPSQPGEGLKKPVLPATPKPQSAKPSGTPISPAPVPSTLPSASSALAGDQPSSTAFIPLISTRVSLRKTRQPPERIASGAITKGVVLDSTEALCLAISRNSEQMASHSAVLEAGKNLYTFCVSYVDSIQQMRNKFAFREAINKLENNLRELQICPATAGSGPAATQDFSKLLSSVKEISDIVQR
Target sequence (Q13671 whole entry, looked up): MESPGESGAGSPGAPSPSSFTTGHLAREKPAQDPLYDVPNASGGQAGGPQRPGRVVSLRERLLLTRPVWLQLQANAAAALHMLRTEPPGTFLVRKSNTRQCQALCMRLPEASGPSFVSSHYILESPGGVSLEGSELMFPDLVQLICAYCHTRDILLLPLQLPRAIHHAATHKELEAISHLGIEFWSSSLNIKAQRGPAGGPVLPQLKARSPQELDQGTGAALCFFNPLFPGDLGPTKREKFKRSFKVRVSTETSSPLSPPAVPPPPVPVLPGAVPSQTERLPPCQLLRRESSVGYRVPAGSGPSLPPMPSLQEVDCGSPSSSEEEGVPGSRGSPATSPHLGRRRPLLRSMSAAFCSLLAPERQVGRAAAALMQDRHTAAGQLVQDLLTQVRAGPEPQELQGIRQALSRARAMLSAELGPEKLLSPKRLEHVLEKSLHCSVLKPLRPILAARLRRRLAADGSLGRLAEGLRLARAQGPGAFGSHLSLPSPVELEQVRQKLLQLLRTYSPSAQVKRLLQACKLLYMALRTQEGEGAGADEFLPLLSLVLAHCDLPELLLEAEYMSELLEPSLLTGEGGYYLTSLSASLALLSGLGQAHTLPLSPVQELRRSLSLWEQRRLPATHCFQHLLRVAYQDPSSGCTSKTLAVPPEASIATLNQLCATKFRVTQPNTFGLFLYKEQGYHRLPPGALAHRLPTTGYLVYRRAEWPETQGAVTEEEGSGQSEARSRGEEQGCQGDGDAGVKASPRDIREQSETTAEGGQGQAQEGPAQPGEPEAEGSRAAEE
GRK2 inh = compounds blocking aptamer binding on GRK2 – biochemical, human GRK2, bead flow cytometry, HTS, primary screen; Beta-adrenergic receptor kinase 1 (Homo sapiens), P25098; FAM-aptamer displacement from GRK2; inhibition of aptamer binding, % at 10 µM; 330,000 compounds, 0.59% hits;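 active = inhibition of aptamer binding above 40%, roughly 3 SD of noise, on plates passing a quality check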;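 note: median bead fluorescence of bound FAM aptamer so fluorescent compounds give negative values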
Rin1 Abl conf = Rin1-Abl binding inhibitor retest, confirmation, biochemical, TR-FRET; shares compounds with Rin1 Abl inh; purified proteins; inhibition, % at 7.35 µM; 1,300 compounds, 49% hits; in the data active = inhibition above about 6.5%
GFP quench-1 = GFP fluorescence inhibitors and quenchers, artefact control for Rin1-Abl interaction inhibitor project, biochemical; AID 602125, 2011; 1,300 compounds, 8.5% hits; inhibition, % at 6.75 µM; shares compounds with Rin1 Abl inh; inhibitors/quenchers counterscreen; in the data active = inhibition above about 6.5%;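 note: ABL1-eGFP fusion protein alone without its partner RIN1-SBP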
GFP quench dose = GFP fluorescence inhibitors and quenchers, dose response, artefact control for Rin1-Abl interaction inhibitor project, biochemical; IC50, µM; GFP fluorescence interference/quenching counterscreen; 230 tested, under 10 active; shares compounds with Rin1 Abl inh;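 note: ABL1-eGFP fusion protein alone without its RIN1 binding partner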
GFP quench-2 = GFP fluorescence inhibitors and quenchers, late-stage follow-up, artefact control for Rin1-Abl interaction inhibitor project, biochemical, dose response; AID 602397, 2012; shares compounds with Rin1 Abl inh; GFP fluorescence quenching counterscreen; 25 tested, under 10 active; IC50, µM
Numbers stand for hits; - = inactive; ? = inconclusive; . = no result shown; ! = not confirmed by another sample. A selection: hits, their analogues and other compounds. The true share with any hit is near 1.9%. Unless noted, the rule behind the calls is not given here.

SMILES	SR-BI DiI inh	SR-BI DiI-HDL act	Rin1 Abl inh	GRK2 inh	Rin1 Abl conf	GFP quench-1	others
CCOC(=O)C1=C(C)Nc2nnnn2C1c1ccc(OC)c(Br)c1 (stereo not drawn)	-	-	11	-	-	-
CCn1cc(C(=O)NCCCOC(C)C)c(=O)c2cc(S(=O)(=O)N3CCC(C)CC3)ccc21	-	-	13	-	-	-
CC(=O)Nc1ccc(S(=O)(=O)c2ccnc3cc(Cl)ccc23)cc1	.	.	-	.	.	.
O=Nc1c(O)c2ccccc2c2ccccc12	-	-	-	-	.	.
COc1ccc(-n2c(Cn3c(=O)sc4ccccc43)nnc2SCC(=O)N2CCOCC2)cc1	-	-	6.5	-	-	-
COc1cccc(C(C)(O)c2nc(-c3ccc(N(C)C)cc3)cs2)c1 (stereo not drawn)	.	.	-	.	.	.
CC(=O)c1ccc(OCc2cc(C(=O)N3CCC[C@H]3CO)no2)cc1	-	-	11	-	10	-
O=C(O)c1ccc2c(c1)C(=O)/C(=C/c1ccccc1)C2=O	-	-	-	-	.	.
CCC(=O)NNc1nc2c(C)cc(C)cc2s1	-	-	-	-	.	.
O=C(CCC1CCCN(C(=O)C2(c3ccccc3)CC2)C1)N1CCN(c2ccccn2)CC1 (stereo not drawn)	-	-	10.0	-	-	-
COc1ccc2oc(C(=O)NCC(c3ccco3)N(C)C)c(C)c2c1 (stereo not drawn)	-	-	40	-	45	-	GFP quench dose=-;GFP quench-2=-
COCCn1c(C)cc(C(=O)CSc2nnc(-c3cccnc3)n2-c2ccccc2F)c1C	-	-	10	-	-	-
COc1ccc(C(=O)NC(=S)Nc2cccnc2)cc1OC	-	-	8.9	-	-	-
Cc1nc2sccn2c(=O)c1S(=O)(=O)N1CCN(c2ccccc2F)CC1	.	.	-	.	.	.
Cc1cccc(OCCn2c(=O)oc3ccc(C)cc32)c1	-	-	5.8	-	-	-
O=c1c(O)c(-c2ccc(O)c(O)c2)oc2cc(O)ccc12	-	-	23	.	22	-	GFP quench dose=-
Cc1ccccc1OCCNCC(C)O (stereo not drawn)	-	-	9.0	-	-	-
O=C(NCc1ccccc1)c1cc(C2CCCN(C(=O)c3ccccc3)C2)on1 (stereo not drawn)	.	.	-	.	.	.
CCCN(CCC)S(=O)(=O)c1ccc(C(=O)NCc2ccc3c(c2)OCO3)cc1	-	-	6.3	-	-	-
O=C(c1ccc(OC2CCN(CCCc3ccccc3)CC2)cc1)N1CCCC1	-	-	-	-	.	.
CN(C)c1ccc(-c2[nH][nH]c(=O)c2NC(=O)c2ccc3ccccc3n2)cc1	.	.	36	.	10	-
CN(C)CCCNC(=O)c1ccc(-c2cc(O)c3ncccc3c2)cc1	-	-	25	-	31	19
O=C(c1[nH]c(C(F)(F)F)nc1-c1ccccc1)N1CCN(Cc2c(F)cccc2Cl)CC1	.	.	-	.	.	.
NS(=O)(=O)c1ccc(NC(=O)COc2ncnc3c2cnn3-c2ccccc2)cc1	.	.	5.5	-	-	-
CCCCN(C(=O)c1cc(S(=O)(=O)N2CCCCC2)ccc1Cl)c1c(N)n(CCC)c(=O)[nH]c1=O	-	-	-	.	.	.
SMILES	SR-BI DiI inh	SR-BI DiI-HDL act	Rin1 Abl inh	GRK2 inh	Rin1 Abl conf	GFP quench-1	others
CCCCN(C(=O)CSCC(=O)Nc1ccc(C)cc1)c1c(N)n(Cc2ccccc2)c(=O)[nH]c1=O	-	-	-	-	.	.
CCOC(=O)c1[nH]c(=S)[nH]c1C	-	-	-	.	.	.
Cc1ccc(C)c(Nc2c([N+](=O)[O-])ccc3nonc23)c1	-	-	-	-	.	.
Cc1ccccc1OCC(=O)Nc1ccccc1-c1ccccc1	-	-	7.0	-	-	-
CCn1c2ccccc2c2nnc(SCC(=O)Nc3c(C)n(C)n(-c4ccccc4)c3=O)nc21	-	-	-	-	.	.
CC1Sc2ccc(S(=O)(=O)CCC(=O)Nc3ccc(C(C)C)cc3)cc2NC1=O (stereo not drawn)	-	-	-	-	.	.
CCOc1ccc(C(=O)Nc2nnc(C(C)C)s2)cc1OCC	?	-	7.8	-	-	-
CCCc1c(C(=O)Nc2cc(C)on2)cnn1-c1ccccc1	-	-	8.7	-	-	-
OC(c1cc(F)cc(Cl)c1)c1ncc(-c2ccccc2Cl)[nH]1 (stereo not drawn)	.	.	-	.	.	.
Oc1ccc(C2CNCCc3c2cc(O)c(O)c3Cl)cc1 (stereo not drawn)	-	-	18!	-	30	8.4
CCOC(=O)C1(C)CCCN(C(=O)c2cccc(OC(F)(F)F)c2)C1 (stereo not drawn)	.	.	-	.	.	.
O=C(O)c1ccc(N2C(=O)c3ccccc3C2=O)cc1[N+](=O)[O-]	.	.	-	.	.	.
Nn1cnc2scc(-c3ccco3)c2c1=O	-	-	-	-	.	.
Cc1cccc(C(=O)N2CCCC(CCC(=O)N3CCN(c4ccccn4)CC3)C2)c1C (stereo not drawn)	-	-	12	-	-	-
O=C1N(Cc2cccnc2)C[C@@H]2C[C@@H](c3ccc4nsnc4c3)N3CCC[C@@]123	-	-	16	-	16	-
COC(CNC(=O)c1ccc(N2CCc3ccccc32)c([N+](=O)[O-])c1)OC	-	-	-	-	.	.
Cc1ccc(C2=NC(=O)/C(=C/c3cc(O)c(O)c(Br)c3)S2)cc1	-	-	8.5	.	15	41
CN(CC(=O)Nc1cc(S(=O)(=O)N2CCOCC2)ccc1Cl)C1CCS(=O)(=O)C1 (stereo not drawn)	-	-	9.4	-	-	-
O=C(c1cc(COc2cccc3cccnc23)on1)N1CCC[C@H]1CO	.	.	54	.	50	-	GFP quench dose=-;GFP quench-2=-
CNC(=O)c1oc(-c2ccc(Cl)cc2)nc1C	-	-	13	-	-	-
CC(=O)OCCN(CCCn1c(-c2ccncc2)nc2ccccc21)c1nc(CN2CCCCC2)cs1	-	-	8.4	-	-	-
COc1cc(/C=C2\SC(c3ccc(C)cc3)=NC2=O)cc(OC)c1O	-	-	-	-	.	.

Screens: PubChem BioAssay, several laboratories
